The sample as a whole holds a higher share of hits than the screen did.
HePTP inh: inhibitors of human HePTP phosphatase, primary screen, biochemical, absorbance, leukemia target. Tyrosine-protein phosphatase non-receptor type 7 (Homo sapiens), P35236. recombinant HePTP phosphatase activity, OD absorbance. inhibition, % at 20 µM. actives 0.64% (n = 110,000); in the data active = inhibition above about 50%;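 also: plate controls were vehicle for no effect and reference inhibitor for full effect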
Target sequence (P35236 whole entry, looked up): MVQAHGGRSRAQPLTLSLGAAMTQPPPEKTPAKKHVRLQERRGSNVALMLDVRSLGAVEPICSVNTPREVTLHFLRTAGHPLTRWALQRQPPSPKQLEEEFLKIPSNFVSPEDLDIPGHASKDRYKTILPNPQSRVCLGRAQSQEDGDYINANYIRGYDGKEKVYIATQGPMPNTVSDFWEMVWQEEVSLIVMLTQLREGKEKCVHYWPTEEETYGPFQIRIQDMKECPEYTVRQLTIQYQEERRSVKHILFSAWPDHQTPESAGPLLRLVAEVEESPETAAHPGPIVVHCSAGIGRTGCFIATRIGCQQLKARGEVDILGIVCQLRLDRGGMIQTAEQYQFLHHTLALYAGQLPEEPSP
Ec RNAP inh: E. coli RNAP inhibitors, biochemical. DNA-directed RNA polymerase subunit beta (Escherichia coli (strain K12)), P0A8V2. E. coli RNA polymerase, fluorescence transcription assay. inhibition, %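 (tested at 10 µM)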. actives 0.2% (n = 62,000). AID 559, 2006; in the data active = inhibition above about 20%;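 also: 0% = enzyme without compound and 100% = no enzyme blank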
Ecoli WT expand: growth inhibitors of wild-type E. coli, primary screen, strain BW25113, expanded library, OD600. OD600 absorbance. growth inhibition, % at 100 µM. actives 0.15% (n = 98,000);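 active = growth inhibition above about 50% at one test dose, limit read from the data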;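 also: growth measured after 20 h incubation at 37 °C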
Ecoli tolC: growth inhibitors of E. coli tolC mutant, primary screen, strain BW25113 ΔtolC::kan, 384-well. growth inhibition, % at 10 µM (by protocol). OD615. actives 2.2% (n = 65,000);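 active = growth inhibition at or above a cutoff equal to the mean over every tested compound plus 3 SD, cut at about 60% in these data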;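 also: growth measured after 20 h incubation at 37 °C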
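Test system – E. coli BW25113 ΔtolC::kan, tolC deletion mutant strain · Detection – OD at 615 nm · Buffer or medium – LB with kanamycin 50 µg/mL · Times – 20 h compound exposure of bacteria at 37 °C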
MMP13 inh: human MMP13 inhibitors, primary screen, biochemical, FRET peptide cleavage; Collagenase 3 (Homo sapiens), P45452; MMP-13 fTHP FRET cleavage, Mca fluorescence; inhibition, % at 4 µM; actives 0.07% (n = 65,000);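 active = inhibition above the mean of compound-free control plate wells plus 3 SD, cut at about 14% in these data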;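 also: 0% = DMSO wells and 100% = wells with reference MMP-13 inhibitor after basal subtraction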
AP complement: alternative complement pathway inhibitors, primary screen, biochemical, ELISA, human serum, orthogonally pooled compounds; LPS-coated ELISA, C3 deposition; tested in compound mixtures; inhibition, % at 5 µM; actives 0.08% (n = 62,000); AID 1235, 2008;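 active = inhibition above 30% in each of the two pooled mixtures holding the compound, so the lower value exceeds 30%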;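 also: 0% = serum in Mg-EGTA without compound and 100% = EDTA serum blank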
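Test system: human serum complement alternative pathway, C3 deposition onto LPS / Medium: Mg2+-EGTA GVB++ buffer containing human serum at 1:15 dilution / Probe or stimulus: Plate-bound LPS / Times: 1 h at 37 °C / Signal: ELISA with HRP anti-human C3 antibody, TMB substrate, absorbance 450 nm / Measure: percent inhibition / Repeats: two pool placements per compound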
Active calls of the source: *; · = no result given.

SMILES | HePTP inh | Ec RNAP inh | Ecoli WT expand | Ecoli tolC | MMP13 inh | AP complement
COc1ccc(-c2cnc(N)nc2-c2ccc(OC)cc2O)cc1 | -2.8 | 3.8 | 3.0 | 7.4 | 3.1 | -1.3
O=C1Nc2ccccc2C12OCC(COc1ccc(Cl)cc1)O2 (stereo unspecified) | -0.9 | 5.5 | 12.0 | 93.5* | 4.0 | 10.0
CCCOc1ccc(-c2nc(C#N)c(NCCCn3ccnc3)o2)cc1 | · | · | -2.0 | · | · | ·
O=C1OC(c2ccc(Cl)cc2)=C/C1=C\c1cccs1 | 39.1 | · | · | · | · | ·
Cc1cc(OCCCC(=O)N2CCCCC2)cc(C)c1Cl | -0.8 | -0.4 | 0.0 | 63.1* | 3.9 | 3.6
O=c1c2ccccc2c(=O)c2c1c(O)cc1sc3ccccc3[nH]c12 | -18.2 | · | · | · | · | ·
O=C(N/N=C/c1cc(Cl)ccc1OCc1c(F)cccc1Cl)c1cccnc1 | -0.4 | · | · | · | · | ·
CCC1=NN2C(=N)/C(=C/c3ccc(OCc4ccc(Br)cc4)c(OC)c3)C(=O)N=C2S1 | 100.6* | · | · | · | · | ·
CCOc1cc(/C=C(/C#N)c2ccc(F)cc2)ccc1OCc1ccc(C(=O)O)o1 | 7.2 | 14.9 | -10.0 | 81.8* | 3.0 | 14.0
N#Cc1nc(-c2ccc(OCc3ccccc3)cc2)oc1NCCCn1ccnc1 | 5.3 | 1.9 | 5.0 | 100.0* | -53.0 | -0.3
O=C(c1ccccc1I)N1CCN(c2ccccc2)CC1 | 5.3 | · | · | · | · | ·
O=C(N/N=C/C(Br)=C/c1ccccc1)c1cc(-c2ccco2)[nH]n1 | 102.0* | · | · | · | · | ·
O=C(Nc1nccs1)c1sc2ccccc2c1Cl | 81.9* | · | -10.0 | · | · | ·
CC1=C(C#N)C(c2cc3c(cc2[N+](=O)[O-])OCO3)C2=C(CC(C)(C)CC2=O)N1 (stereo unspecified) | 6.2 | · | · | · | · | ·
CCc1nnc(NC(=O)CSc2nnc(-c3ccccc3O)n2CC)s1 | · | · | 8.0 | · | · | ·
COc1cc(C2Nc3cc(C)ccc3NC3=C2C(=O)CC(C)(C)C3)ccc1O (stereo unspecified) | -0.5 | · | · | · | · | ·
Nc1n[nH]c(N)c1N=Nc1ccc(F)cc1 | 3.9 | · | · | · | · | ·
Cc1cc(=O)oc2c(C(=O)c3ccccc3)c(OC(=O)c3ccccc3)ccc12 | -17.5 | · | · | · | · | ·
Cc1ccc(-n2cnc3c(sc4nccc(N(C)C)c43)c2=O)cc1 | 12.2 | -2.3 | -12.0 | 9.1 | -7.9 | 19.3
COc1ccc2ccccc2c1-c1nnc2ccc(C(F)(F)F)cn12 | 3.4 | · | · | · | · | ·
CSc1ncc(Cl)c(C(=O)NCc2ccc3c(c2)OCO3)n1 | -3.0 | · | -6.0 | -1.5 | 2.7 | -18.1
CC(=O)Nc1ccc(OC(=O)c2c(F)cccc2F)cc1 | 89.5* | · | · | · | · | ·
OCc1ccc(O)c2ncccc12 | · | · | 14.0 | · | · | ·
COC(=O)C1=C(C)N(Cc2ccc(OC)c(OC)c2)C(=O)C1 | · | · | -3.0 | · | · | ·
CC(=O)/C(C(=Nc1ccccc1)Nc1ccccc1)=C(/O)c1ccccc1 | -12.4 | · | · | · | · | ·
SMILES | HePTP inh | Ec RNAP inh | Ecoli WT expand | Ecoli tolC | MMP13 inh | AP complement
COc1ccc(S(=O)(=O)N2CCN(Cc3ccccc3)CC2)cc1 | -2.6 | 9.2 | 8.0 | 22.2 | 4.7 | 7.5
COC(=O)c1[nH]c2ccc(C)cc2c1NS(=O)(=O)c1ccc(F)c(C)c1 | -0.3 | 5.7 | 3.0 | 96.5* | -5.5 | 12.2
Cc1cc(C)c(C#N)c(SCC(=O)OC2CCCCC2)n1 | 5.4 | 1.6 | -9.0 | 73.2* | -4.4 | 7.7
Cc1ccc(C(=O)CSc2nc(O)cc(=O)[nH]2)c(C)c1 | 8.5 | · | · | · | · | ·
CC1CCCN(S(=O)(=O)c2ccc(NC(=O)c3cccc(-n4cnnn4)c3)cc2)C1 (stereo unspecified) | 10.5 | -2.4 | -10.0 | 72.9* | -2.3 | 17.0
NC1=NC(=O)/C(=C\c2ccc(-c3ccc([N+](=O)[O-])cc3)o2)S1 | 64.2* | · | · | · | · | ·
Cc1ccc(NC(=O)CSc2nnc(Cc3cccn3C)n2-c2ccc(F)cc2)cc1 | 8.7 | 4.2 | 6.0 | 16.7 | 4.3 | 16.3
CC(=O)NS(=O)(=O)c1ccc(NC(=O)c2cc([N+](=O)[O-])ccc2Cl)cc1 | 1.8 | · | · | · | · | ·
COc1ccc(-c2cc(C(F)(F)F)c(C#N)c(SCC(=O)Nc3ccc(C)cc3)n2)cc1 | · | · | 3.0 | · | · | ·
COC(=O)c1cccc(-c2ccc(/C=C3\C(=O)N(c4ccc(S(N)(=O)=O)cc4)N=C3C)o2)c1 | 7.8 | · | · | · | · | ·
COC(=O)C1=C(C)N(CCc2ccc(OC)c(OC)c2)C(=O)C1 | 96.5* | · | -2.0 | · | · | ·
CC1(C)Cc2c(sc3ncnc(NCc4ccccc4)c23)CO1 | 105.1* | · | · | · | · | ·
c1ccc(Cn2nnnc2C(c2cccs2)N2CCCCCC2)cc1 (stereo unspecified) | -4.9 | 5.0 | -24.0 | 77.4* | 2.7 | -2.5
O=C1c2ccccc2C(O)(Cc2ccccc2)N1CCCN1CCOCC1 (stereo unspecified) | 3.9 | 6.3 | 5.0 | -18.9 | -4.2 | 14.3
Cc1sc2ncnc(NCc3ccccc3)c2c1C | · | · | 1.0 | · | · | ·
Cc1nn(Cc2ccc(C(=O)N3c4ccc(F)cc4CCC3C)o2)c(C)c1Br (stereo unspecified) | 4.6 | 6.2 | -5.0 | 96.5* | 2.1 | 11.9
O=S(=O)(Nc1ccc(Cl)c(Cl)c1)c1ccc2ccccc2c1 | 5.6 | · | · | · | · | ·
Cc1cccc(C)c1-n1c(C)cc(/C=N/NC(=O)CN2CCOCC2)c1C | 5.8 | · | · | · | · | ·
[N-]=[N+]=CC(=O)c1ccnc(C(=O)C=[N+]=[N-])c1 | -2.1 | 1.1 | 55.0* | 8.0 | -2.5 | ·
CCOC(=O)C1=C(O)/C(=C/c2ccc(C)cc2)SC1=Nc1ccc(C)cc1 | 53.6* | · | · | · | · | ·
COc1ccc(S(=O)(=O)N2CCN(Cc3ccc([N+](=O)[O-])cc3)CC2)cc1 | 56.6* | · | · | · | · | ·
CCCOc1ccccc1NC(=O)c1c(-c2ccccc2)noc1C | 9.9 | 4.6 | 5.0 | 72.3* | -3.9 | 8.7
COc1ccccc1N1C(=O)/C(=C/C(C)=C/c2ccccc2)SC1=S | 7.7 | · | · | · | · | ·
Cc1cccc(N2CCN(C(=O)Cc3c(C(=O)O)[nH]c4ccc(Cl)cc34)CC2)c1C | 9.6 | -5.7 | 0.0 | 87.0* | 3.5 | 12.8
COc1ccc(C(=O)NC(=S)Nc2cccc([N+](=O)[O-])c2)cc1 | -13.3 | · | · | · | · | ·
SMILES | HePTP inh | Ec RNAP inh | Ecoli WT expand | Ecoli tolC | MMP13 inh | AP complement
CC(C)Oc1ccc(C(=O)Nc2nc3ccccc3s2)cc1 | 96.3* | · | · | · | · | ·
O=C1OC(c2ccc(Oc3ccccc3)cc2)=C/C1=C/c1ccco1 | 101.4* | · | · | · | · | ·
CCCOC(=O)c1c(-c2ccc(OCC)cc2)csc1N | -9.8 | · | · | · | · | ·
O=C1NN(c2cccc(Cl)c2)C(=O)/C1=C\c1ccc(-c2cccc(C(=O)O)c2)o1 | 101.5* | · | · | · | · | ·
COc1ccc(O)c(C(=O)CC(=O)c2ccc(C(C)(C)C)cc2)c1 | 3.5 | · | · | · | · | ·
Cc1ccc2oc(-c3ccc(NC(=O)c4ccc(-c5ccc(Cl)cc5)o4)cc3O)nc2c1 | 93.7* | · | · | · | · | ·
CCOc1ccc(N=c2scc(-c3ccccc3)n2CCO)cc1 | · | · | -12.0 | · | · | ·
